Results taken from ChEMBL document CHEMBL4017549, “Structural Basis of Inhibition of ERα-Coactivator Interaction by High-Affinity N-Terminus Isoaspartic Acid Tethered Helical Peptides” (J Med Chem, 2017).
Active and inactive are the calls of the source. The calls are words filed in the database; no cut-off is given here.

Key:
[1] = system: MCF7; assay: Cytotoxicity against human MCF7 cells assessed as reduction in cell viability at 1 uM after 24 hrs by MTT assay relative to control; assay type: cell-based; settings: mcf7, 24 h
[2] = system: MCF-10A; assay: Cytotoxicity against human MCF10A cells assessed as reduction in cell viability up to 40 uM after 24 hrs by MTT assay; assay type: cell-based
How it was run: (§1)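 MTT read-out. 5000−10000 cells/well seeded overnight in their own medium: MCF7 and MCF10A in DMEM with phenol red, 10% FBS, 37 °C, 5% CO2; T47D in RPMI1640 with insulin and 10% FBS; MDA-MB-231 in L-15, 10% FBS, no CO2. Serial peptide dilutions or DMSO for 20 h at 37 °C, then MTT 4 h more; formazan in DMSO, A570.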

[3] = target: T1, Estrogen receptor (Homo sapiens) (UniProt P03372); assay: (§2) Inhibition of recombinant human GFP-fused ERalpha LBD (301 to 553 residues) expressed in human […] cells assessed as downregulation of 17beta-estradiol-induced transcription at 5 uM preincubated for 4 hrs followed by E2 addition measured after 20 hrs by dual luciferase reporter gene assay; assay type: cell-based
T1 sequence (whole entry): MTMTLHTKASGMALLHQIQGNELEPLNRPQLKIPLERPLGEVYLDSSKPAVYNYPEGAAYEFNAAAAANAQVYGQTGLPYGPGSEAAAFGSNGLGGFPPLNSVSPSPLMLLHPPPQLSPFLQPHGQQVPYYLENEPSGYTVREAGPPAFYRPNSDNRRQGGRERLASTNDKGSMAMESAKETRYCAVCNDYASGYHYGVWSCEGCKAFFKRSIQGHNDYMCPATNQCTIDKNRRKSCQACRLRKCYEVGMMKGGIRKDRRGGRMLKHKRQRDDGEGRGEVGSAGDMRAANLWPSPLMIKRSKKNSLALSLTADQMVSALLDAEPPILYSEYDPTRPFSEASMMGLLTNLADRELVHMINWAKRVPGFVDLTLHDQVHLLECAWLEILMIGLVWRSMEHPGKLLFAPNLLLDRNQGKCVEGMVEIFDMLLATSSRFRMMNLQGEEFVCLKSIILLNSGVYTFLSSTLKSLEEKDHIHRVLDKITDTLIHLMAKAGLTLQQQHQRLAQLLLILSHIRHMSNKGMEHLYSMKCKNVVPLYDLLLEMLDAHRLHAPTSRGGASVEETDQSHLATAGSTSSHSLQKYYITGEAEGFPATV
How it was run: (§3)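 U2OS cells in phenol red-free DMEM with 10% charcoal-stripped FBS, transfected 4 h with pEGFP-C1-ERα, 3XERE firefly luciferase reporter and pRL-TK Renilla plasmids. Peptides for 4 h, then 10 nM E2 or DMSO for 20 h. Lysates read by dual-luciferase; firefly normalized to Renilla, then to DMSO-treated control. SEM from more than two independent experiments.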

[4] = target: T1, Estrogen receptor (Homo sapiens); assay: as §2, with “20 hrs in presence of tamoxifen by dual” for “20 hrs by dual”; assay type: cell-based; how it was run: as §3
[5] = system: MDA-MB-231; assay: Cytotoxicity against human MDA-MB-231 cells assessed as reduction in cell viability up to 40 uM after 24 hrs by MTT assay; assay type: functional, cell-based; how it was run: as §1
[6] = system: MCF7; assay: Cytotoxicity against human MCF7 cells assessed as reduction in cell viability at 5 uM after 24 hrs by MTT assay relative to control; assay type: cell-based; settings: mcf7, 24 h
[7] = system: T47D; assay: Cytotoxicity against human T47D cells assessed as reduction in cell viability up to 40 uM after 24 hrs by MTT assay; assay type: functional, cell-based; how it was run: as §1
[8] = system: MCF7; assay: Cytotoxicity against human MCF7 cells assessed as cell viability at 20 uM after 24 hrs by MTT assay; assay type: functional; settings: MCF7, 24 h, read-out: Activity
[9] = target: T1, Estrogen receptor (Homo sapiens); assay: Inhibition of ERalpha in human MCF7 cells assessed as downregulation of 17beta-estradiol-mediated pS2 mRNA expression at 5 uM preincubated for 4 hrs followed by 17beta-estradiol addition measured after 16 hrs by quantitative RT-PCR analysis; assay type: cell-based
How it was run: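 MCF-7 cells hormone-depleted 72 h in phenol red-free DMEM with 5% charcoal-treated serum, given peptides or DMSO for 4 h, then 100 nM 17β-estradiol or DMSO for 16 h. pS2 mRNA measured by quantitative RT-PCR, normalized to β-actin. Three independent experiments, mean ± SEM.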

[10] = system: MCF7; assay: Cytotoxicity against human MCF7 cells assessed as reduction in cell viability after 24 hrs by MTT assay; assay type: functional, cell-based; how it was run: as §1

Q: What does the source list for `CC[C@H](C)[C@@H]1NC(=O)C[C@H](NC(=O)[C@H](CCCNC(=N)N)NC(=O)CCNC(=O)[C@H](Cc2c[nH]c3ccccc23)NC(C)=O)C(=O)NCC(C(=O)N[C@@H](CCCNC(=N)N)C(=O)NC(CC(C)(C)C)C(=O)NC(CC(C)(C)C)C(=O)N[C@@H](CCC(N)=O)C(N)=O)NC(=O)C(CC(C)(C)C)NC1=O` (stereo partly specified)?
A: Activity [1]: < 20%; Activity [2]: Non-Toxic; inhibition [3]: Active; inhibition [4]: Active; Activity [5]: inactive; Activity [6]: < 20%; Activity [7]: Active; viability at 20 µM [8]: 14%; inhibition [9]: Active; Activity [10]: Dose-dependent effect; IC50 ([10]; MCF7, 24 h): 12 µM
